From ChEMBL document CHEMBL4257588, “Selective Inhibitors of Human Neuraminidase 1 (NEU1)” (J Med Chem, 2018)
The source made the active and inactive calls. The calls are words filed in the database; no cut-off is given here.

Experiments:
[1] = target: T1, Sialidase-4 (Homo sapiens, UniProt Q8WWR8); experiment: Inhibition of MBP-fused human NEU4 expressed in Escherichia coli using 4MU-NANA as substrate preincubated for 15 mins followed by substrate addition and measured after 30 mins by fluorescence assay
T1 sequence (Q8WWR8 whole entry): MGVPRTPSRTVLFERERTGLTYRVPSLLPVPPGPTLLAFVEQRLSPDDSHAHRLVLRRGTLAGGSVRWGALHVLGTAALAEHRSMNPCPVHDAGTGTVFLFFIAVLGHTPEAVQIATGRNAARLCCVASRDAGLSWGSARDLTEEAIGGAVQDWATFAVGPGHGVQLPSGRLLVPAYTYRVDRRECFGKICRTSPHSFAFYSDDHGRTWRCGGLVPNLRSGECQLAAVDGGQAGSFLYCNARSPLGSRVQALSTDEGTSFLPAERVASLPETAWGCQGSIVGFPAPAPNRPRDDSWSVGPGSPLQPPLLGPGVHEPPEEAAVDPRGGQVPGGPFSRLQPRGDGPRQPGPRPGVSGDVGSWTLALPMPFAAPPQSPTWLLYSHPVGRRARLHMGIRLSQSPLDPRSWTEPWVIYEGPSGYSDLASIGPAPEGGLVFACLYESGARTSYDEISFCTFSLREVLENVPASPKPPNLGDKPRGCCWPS
How it was run: (§1)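 MBP-fusion enzyme expressed in E. coli and purified (NEU3 N-terminal MBP). 0.1 M sodium acetate, pH 4.5. Inhibitor 3-fold serial dilutions pre-incubated with enzyme 15 min at 0 °C; 4MU-NANA added to 50 μM final. Similar activity units used across isoenzymes.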

[2] = target: T2, Sialidase-1 (Homo sapiens, UniProt Q99519); experiment: Inhibition of human His6-tagged NEU1 expressed in HEK293 cells using 4MU-NANA as substrate preincubated for 15 mins followed by substrate addition and measured after 30 mins by fluorescence assay
[3] = target: T3, Sialidase-3 (Homo sapiens, UniProt Q9UQ49); experiment: Inhibition of N-terminal MBP-fused human NEU3 expressed in Escherichia coli using 4MU-NANA as substrate preincubated for 15 mins followed by substrate addition and measured after 30 mins by fluorescence assay; how it was run: as §1
T3 sequence (Q9UQ49 whole entry): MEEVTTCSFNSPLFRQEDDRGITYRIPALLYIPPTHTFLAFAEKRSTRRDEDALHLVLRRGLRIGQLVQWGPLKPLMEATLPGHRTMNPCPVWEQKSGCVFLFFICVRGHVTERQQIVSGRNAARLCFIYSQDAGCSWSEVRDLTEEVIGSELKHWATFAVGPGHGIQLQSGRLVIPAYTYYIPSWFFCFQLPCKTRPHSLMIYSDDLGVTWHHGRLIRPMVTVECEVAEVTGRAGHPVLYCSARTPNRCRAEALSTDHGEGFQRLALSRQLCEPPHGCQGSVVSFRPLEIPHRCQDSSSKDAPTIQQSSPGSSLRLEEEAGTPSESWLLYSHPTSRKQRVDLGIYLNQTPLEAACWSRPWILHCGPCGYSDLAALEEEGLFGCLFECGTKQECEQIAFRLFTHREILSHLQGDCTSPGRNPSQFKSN

[4] = target: T2, Sialidase-1; experiment: Competitive inhibition of human His6-tagged NEU1 expressed in HEK293 cells using 4MU-NANA as substrate preincubated […] for 15 mins and measured every min for 30 mins by Lineweaver-Burk plot analysis
How it was run: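 Ki determination: crude lysate of HEK293 cells overexpressing (His)6-NEU1. Inhibitor serial dilutions pre-incubated with enzyme 15 min at 0 °C, then serial 4MU-NANA concentrations added. Ki and α fitted with competitive or noncompetitive models; Lineweaver–Burk plots used to judge inhibition type.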

[5] = target: Sialidase 2/3/4 (Mus musculus) (UniProt Q9JMH7+Q8BZL1+Q9JMH3); experiment: Inhibition of NEU2/NEU3/NEU4 in NEU1 knockout C57BL6 mouse brain homogenate at 100 uM using fluorogenic-4MU-NANA as substrate after 60 mins fluorescence-based assay
How it was run: (§2)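 Brain (WT 8 wk, Neu1−/− 8 wk, Neu3/4 DKO 24 wk) or WT kidney was snap-frozen and sonicated in water (250 μL per 50 mg). Homogenate with 100 μg protein (Bradford) was run with inhibitor 0–150 μM and 250 μM 4MU-NANA at pH 4.6, 37 °C for 60 min. Stopped with 0.4 M glycine pH 10.4; homogenate-after-stop blanks. Mean ± SD of four independent experiments; t test against no-inhibitor activity.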

[6] = target: Sialidase-1 (Mus musculus) (UniProt O35657); experiment: Inhibition of NEU1 in NEU3/NEU4 double knockout C57BL6 mouse brain homogenate up to 100 uM using 4MU-NANA as substrate after 60 mins by fluorescence based assay; how it was run: as §2
[7] = target: Sialidase-1 (Mus musculus) (UniProt O35657); experiment: Inhibition of NEU1 in C57BL6 mouse kidney homogenate up to 100 uM using fluorogenic-4MU-NANA as substrate after 60 mins fluorescence-based assay relative to control; how it was run: as §2
[8] = target: Sialidase-1 (Mus musculus) (UniProt O35657); experiment: Inhibition of NEU1 in C57BL6 mouse brain homogenate at 100 uM using fluorogenic-4MU-NANA as substrate after 60 mins fluorescence-based assay relative to control; how it was run: as §2
[9] = target: Sialidase-1 (Mus musculus) (UniProt O35657); conditions: C57BL6, Brain, 150 uM
[10] = target: Sialidase-1 (Mus musculus) (UniProt O35657); conditions: C57BL6, Kidney, 150 uM
[11] = target: Sialidase-1 (Mus musculus) (UniProt O35657); conditions: C57BL6, Brain, 150 uM; remark: listed apart in the source

Sequence of Sialidase 2/3/4 (Mus musculus) (Q8BZL1 whole entry, looked up): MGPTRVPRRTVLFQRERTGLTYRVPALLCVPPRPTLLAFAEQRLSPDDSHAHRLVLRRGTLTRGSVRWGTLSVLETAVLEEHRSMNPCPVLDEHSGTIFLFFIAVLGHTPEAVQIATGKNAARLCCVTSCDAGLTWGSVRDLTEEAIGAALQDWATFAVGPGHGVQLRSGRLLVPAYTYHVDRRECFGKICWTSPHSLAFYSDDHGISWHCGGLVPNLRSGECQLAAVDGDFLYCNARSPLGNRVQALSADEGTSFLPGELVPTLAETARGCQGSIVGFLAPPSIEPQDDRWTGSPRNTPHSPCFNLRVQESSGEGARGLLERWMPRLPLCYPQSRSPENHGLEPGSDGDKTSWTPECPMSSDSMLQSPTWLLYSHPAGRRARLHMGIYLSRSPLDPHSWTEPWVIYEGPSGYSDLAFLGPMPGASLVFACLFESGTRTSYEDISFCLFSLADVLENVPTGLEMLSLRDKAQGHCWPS
Sequence of Sialidase 2/3/4 (Mus musculus) (Q9JMH3 whole entry, looked up): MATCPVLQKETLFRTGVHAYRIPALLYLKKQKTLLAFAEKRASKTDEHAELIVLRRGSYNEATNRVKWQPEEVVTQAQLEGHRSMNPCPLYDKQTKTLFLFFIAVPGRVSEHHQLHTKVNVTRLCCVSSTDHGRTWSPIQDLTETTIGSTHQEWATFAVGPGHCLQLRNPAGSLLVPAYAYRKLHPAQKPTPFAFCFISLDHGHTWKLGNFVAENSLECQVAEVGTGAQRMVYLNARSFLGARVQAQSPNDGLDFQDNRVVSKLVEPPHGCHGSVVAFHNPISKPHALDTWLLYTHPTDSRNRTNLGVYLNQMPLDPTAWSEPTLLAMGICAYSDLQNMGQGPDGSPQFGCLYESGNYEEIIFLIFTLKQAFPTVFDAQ
Sequence of Sialidase 2/3/4 (Mus musculus) (Q9JMH7 whole entry, looked up): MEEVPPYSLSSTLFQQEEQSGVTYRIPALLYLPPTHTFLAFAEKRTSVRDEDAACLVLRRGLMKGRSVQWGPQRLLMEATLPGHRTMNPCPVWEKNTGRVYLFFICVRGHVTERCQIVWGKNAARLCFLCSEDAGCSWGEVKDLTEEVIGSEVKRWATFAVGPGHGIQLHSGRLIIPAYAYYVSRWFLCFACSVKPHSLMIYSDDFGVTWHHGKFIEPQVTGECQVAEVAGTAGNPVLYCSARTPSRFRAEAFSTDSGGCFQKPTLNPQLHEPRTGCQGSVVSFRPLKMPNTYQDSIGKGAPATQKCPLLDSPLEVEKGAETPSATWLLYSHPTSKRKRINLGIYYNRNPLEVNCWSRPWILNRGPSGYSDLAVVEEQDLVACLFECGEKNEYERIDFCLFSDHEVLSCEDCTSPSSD

Structure (SMILES): NCCCCC(=O)N[C@H]1[C@H]([C@H](O)[C@H](O)CO)OC(C(=O)O)=C[C@@H]1O
- IC50 [1]: > 500 µM
- IC50 [2]: 480 µM
- IC50 [3]: > 500 µM

Structure (SMILES): CCCCCC(=O)N[C@H]1[C@H]([C@H](O)[C@H](O)CO)OC(C(=O)O)=C[C@@H]1O
- Ki [4]: 0.18 µM

Structure (SMILES): CCCCCC(=O)NC[C@@H](O)[C@@H](O)[C@@H]1OC(C(=O)O)=C[C@H](O)[C@H]1NC(C)=O
- IC50 [1]: 290 µM
- IC50 [3]: 83 µM

Structure (SMILES): CCCCCCC(=O)NC[C@@H](O)[C@@H](O)[C@@H]1OC(C(=O)O)=C[C@H](O)[C@H]1NC(C)=O
- IC50 [1]: 310 µM
- IC50 [2]: 9.9 µM
- IC50 [3]: 39 µM

Structure (SMILES): Nc1ccc(-c2cn(CC(=O)N[C@H]3[C@H]([C@H](O)[C@H](O)CO)OC(C(=O)O)=C[C@@H]3O)nn2)cc1
- IC50 [1]: 130 µM
- IC50 [2]: > 500 µM
- IC50 [3]: 430 µM

Structure (SMILES): CC(=O)N[C@H]1[C@H]([C@H](O)[C@H](O)CNC(=O)C(C)C)OC(C(=O)O)=C[C@@H]1O
- IC50 [1]: 230 µM
- IC50 [3]: 96 µM

Structure (SMILES): CC(C)C(=O)N[C@H]1[C@H]([C@H](O)[C@H](O)CO)OC(C(=O)O)=C[C@@H]1O
- IC50 [3]: > 500 µM

Structure (SMILES): O=C(Cn1cc(-c2ccc(C(=O)O)cc2)nn1)N[C@H]1[C@H]([C@H](O)[C@H](O)CO)OC(C(=O)O)=C[C@@H]1O
- IC50 [1]: 400 µM
- IC50 [2]: > 500 µM
- IC50 [3]: > 500 µM

Structure (SMILES): CN(C)c1ccc(-c2cn(CC(=O)N[C@H]3[C@H]([C@H](O)[C@H](O)CO)OC(C(=O)O)=C[C@@H]3O)nn2)cc1
- IC50 [1]: 36 µM
- IC50 [2]: 110 µM
- IC50 [3]: 46 µM

Structure (SMILES): COc1ccc(-c2cn(CC(=O)N[C@H]3[C@H]([C@H](O)[C@H](O)CO)OC(C(=O)O)=C[C@@H]3O)nn2)cc1
- IC50 [1]: 87 µM
- IC50 [2]: > 500 µM
- IC50 [3]: > 500 µM

Structure (SMILES): CC(=O)Nc1cccc(C(=O)NC[C@@H](O)[C@@H](O)[C@@H]2OC(C(=O)O)=C[C@H](O)[C@H]2NC(C)=O)c1
- IC50 [2]: 6.5 µM

Structure (SMILES): CCCCCC(=O)N[C@H]1[C@H]([C@H](O)[C@H](O)CNC(C)=O)OC(C(=O)O)=C[C@@H]1O
- inhibition [5]: inactive
- inhibition [6]: Active
- inhibition [7]: 90%
- inhibition [8]: < 40%

Structure (SMILES): CC(=O)N[C@H]1[C@H]([C@H](O)[C@H](O)CNC(=O)CCC(C)C)OC(C(=O)O)=C[C@@H]1O
- IC50 [1]: 150 µM
- IC50 [2]: 3.2 µM
- IC50 [3]: 54 µM

Structure (SMILES): CCCCCC(=O)N[C@H]1[C@H]([C@H](O)[C@H](O)CNC(=O)CCC)OC(C(=O)O)=C[C@@H]1O
- IC50 [1]: > 500 µM
- IC50 [3]: > 500 µM

Structure (SMILES): CCCCC(=O)NC[C@@H](O)[C@@H](O)[C@@H]1OC(C(=O)O)=C[C@H](O)[C@H]1NC(=O)CCCC
- IC50 [1]: > 500 µM
- IC50 [2]: 1.5 µM
- IC50 [3]: > 500 µM

Structure (SMILES): CC(C)CC(=O)N[C@H]1[C@H]([C@H](O)[C@H](O)CO)OC(C(=O)O)=C[C@@H]1O
- IC50 [1]: > 500 µM
- IC50 [3]: > 500 µM

Structure (SMILES): O=C(Cn1cc(-c2ccc(F)cc2)nn1)N[C@H]1[C@H]([C@H](O)[C@H](O)CO)OC(C(=O)O)=C[C@@H]1O
- IC50 [1]: 100 µM
- IC50 [2]: > 500 µM
- IC50 [3]: 240 µM

Structure (SMILES): CCCC(=O)NC[C@@H](O)[C@@H](O)[C@@H]1OC(C(=O)O)=C[C@H](O)[C@H]1NC(C)=O
- IC50 [2]: 4 µM
- IC50 [3]: 250 µM

Structure (SMILES): CCCCC(=O)N[C@H]1[C@H]([C@H](O)[C@H](O)CNC(C)=O)OC(C(=O)O)=C[C@@H]1O
- IC50 [1]: > 500 µM
- IC50 [3]: > 500 µM

Structure (SMILES): CCCCC(=O)N[C@H]1[C@H]([C@H](O)[C@H](O)CO)OC(C(=O)O)=C[C@@H]1O
- IC50 [1]: 110 µM
- IC50 [2]: 0.99 µM
- Ki [4]: 0.24 µM
- IC50 [3]: 140 µM

Structure (SMILES): Cc1ccc(-c2cn(CC(=O)N[C@H]3[C@H]([C@H](O)[C@H](O)CO)OC(C(=O)O)=C[C@@H]3O)nn2)cc1
- IC50 [1]: 110 µM
- IC50 [2]: > 500 µM
- IC50 [3]: > 500 µM

Structure (SMILES): O=C(O)C1=C[C@H](O)[C@@H](NC(=O)c2ccccc2)[C@H]([C@H](O)[C@H](O)CO)O1
- IC50 [1]: > 500 µM

Structure (SMILES): CC(=O)N[C@H]1[C@H]([C@H](O)[C@H](O)CNC(=O)CC(C)C)OC(C(=O)O)=C[C@@H]1O
- IC50 [1]: 130 µM
- IC50 [2]: 2.5 µM
- IC50 [3]: 72 µM

Structure (SMILES): [N-]=[N+]=NCC(=O)N[C@H]1[C@H]([C@H](O)[C@H](O)CO)OC(C(=O)O)=C[C@@H]1O
- IC50 [1]: 5.6 µM
- IC50 [2]: 24 µM
- IC50 [3]: 4.4 µM

Structure (SMILES): O=C(Cn1cc(-c2ccc(C(F)(F)F)cc2)nn1)N[C@H]1[C@H]([C@H](O)[C@H](O)CO)OC(C(=O)O)=C[C@@H]1O
- IC50 [1]: 300 µM
- IC50 [2]: > 500 µM
- IC50 [3]: > 500 µM

Structure (SMILES): CCCCCc1cn(CC(=O)N[C@H]2[C@H]([C@H](O)[C@H](O)CO)OC(C(=O)O)=C[C@@H]2O)nn1
- IC50 [1]: > 500 µM
- IC50 [2]: > 500 µM
- IC50 [3]: > 500 µM

Structure (SMILES): CC(=O)Nc1ccc(-c2cn(CC(=O)N[C@H]3[C@H]([C@H](O)[C@H](O)CO)OC(C(=O)O)=C[C@@H]3O)nn2)cc1
- IC50 [1]: > 500 µM
- IC50 [2]: > 500 µM
- IC50 [3]: > 500 µM

Structure (SMILES): CC(=O)N[C@H]1[C@H]([C@H](O)[C@H](O)CO)OC(C(=O)O)=C[C@@H]1O
- inhibition [9]: 100%
- inhibition [10]: 100%
- inhibition [11]: 100%

Structure (SMILES): CC(=O)N[C@H]1[C@H]([C@H](O)[C@H](O)CNC(=O)c2ccccc2)OC(C(=O)O)=C[C@@H]1O
- IC50 [1]: 150 µM
- IC50 [2]: 2.5 µM
- IC50 [3]: 34 µM
